Data taken from ChEMBL document CHEMBL1275291, “Design, synthesis and in vitro evaluation of antitubercular and antimicrobial activity of some novel pyranopyrimidines” (2010).
≈ marks a conversion by molar mass, not a printed value.

Columns and labels:
Format in all cases: functional
Aspergillus niger = assay: Antimicrobial activity against Aspergillus niger MTCC 282 after 24 hrs by serial dilution method
[1] = test system: Mycobacterium tuberculosis; assay: Antitubercular activity against Mycobacterium tuberculosis H37Rv ATCC 27294 by agar microdilution method
Method in brief: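 Twofold dilutions in Middlebrook 7H10 agar with OADC supplement, 3 mL per well in 24-well plates, in duplicate. Final concentrations 1000, 500, 250, 125 and 62.5. Known CFU of H37Rv culture dispensed on top of agar in a negative-pressure biosafety hood. Incubated at 37 °C in a CO2 incubator. MIC read as the lowest concentration completely inhibiting growth and colony formation.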

Escherichia coli = assay: Antimicrobial activity against Escherichia coli ATCC 25922 after 24 hrs by serial dilution method; settings: ATCC 25922, 24 h
Staphylococcus aureus = assay: Antimicrobial activity against Staphylococcus aureus ATCC 25923 after 24 hrs by serial dilution method; settings: ATCC 25923, 24 h
Pseudomonas aeruginosa = assay: Antimicrobial activity against Pseudomonas aeruginosa MTCC 441 after 24 hrs by serial dilution method; settings: MTCC 441, 24 h
Streptococcus pyogenes = assay: Antimicrobial activity against Streptococcus pyogenes MTCC 443 after 24 hrs by serial dilution method; settings: MTCC 443, 24 h

| Molecule | MIC (Aspergillus niger) [µg/mL] | MIC [1] [µg/mL] | MIC (Aspergillus niger; MTCC 282, 24 h) [µg/mL] | MIC (Escherichia coli) [µg/mL] | MIC (Staphylococcus aureus) [µg/mL] | MIC (Pseudomonas aeruginosa) [µg/mL] | MIC (Streptococcus pyogenes) [µg/mL] |
| --- | --- | --- | --- | --- | --- | --- | --- |
| NYSTATIN | 100 | – | – | – | – | – | – |
| CO[C@H]1/C=C/O[C@@]2(C)Oc3c(C)c(O)c4c(O)c(c(/C=N/N5CCN(C)CC5)c(O)c4c3C2=O)NC(=O)/C(C)=C\C=C\[C@H](C)[C@H](O)[C@@H](C)[C@@H](O)[C@@H](C)[C@H](OC(C)=O)[C@@H]1C [RIFAMPIN] | – | 40 (≈ 48.6 µM) | – | – | – | – | – |
| COC1=CC(=O)C[C@@H](C)[C@]12Oc1c(Cl)c(OC)cc(OC)c1C2=O [GRISEOFULVIN] | – | – | 100 (≈ 283 µM) | – | – | – | – |
| COc1ccc(C2C(C#N)=C(N)Oc3ccccc32)cc1 (stereo not given) | – | 500 (≈ 1800 µM) | 1000 (≈ 3590 µM) | 500 (≈ 1800 µM) | 250 (≈ 898 µM) | 500 (≈ 1800 µM) | 250 (≈ 898 µM) |
| COc1ccc(C2c3ccc4cccnc4c3Oc3[nH]c(=O)nc(N)c32)cc1 (stereo not given) | – | – | 250 (≈ 671 µM) | 125 (≈ 336 µM) | 62.5 (≈ 168 µM) | 125 (≈ 336 µM) | 125 (≈ 336 µM) |
| COc1ccc(C2C(C#N)=C(N)Oc3c2ccc2ccccc32)cc1 (stereo not given) | – | 1000 (≈ 3050 µM) | 500 (≈ 1520 µM) | 500 (≈ 1520 µM) | 500 (≈ 1520 µM) | 1000 (≈ 3050 µM) | 500 (≈ 1520 µM) |
| COc1ccc(C2C(C#N)=C(N)Oc3c2ccc2cccnc32)cc1 (stereo not given) | – | 250 (≈ 759 µM) | 500 (≈ 1520 µM) | 250 (≈ 759 µM) | 125 (≈ 380 µM) | 250 (≈ 759 µM) | 125 (≈ 380 µM) |
| COc1ccc(C2C(C#N)=C(N)Oc3ccc4ccccc4c32)cc1 (stereo not given) | – | 1000 (≈ 3050 µM) | 1000 (≈ 3050 µM) | 150 (≈ 457 µM) | 250 (≈ 761 µM) | 500 (≈ 1520 µM) | 250 (≈ 761 µM) |
| O=C(O)c1cn(C2CC2)c2cc(N3CCNCC3)c(F)cc2c1=O [CIPROFLOXACIN] | – | – | – | 25 (≈ 75.4 µM) | 50 (≈ 151 µM) | – | 50 (≈ 151 µM) |
| COc1ccc(C2C(C#N)=C(N)Oc3cc(O)ccc32)cc1 (stereo not given) | – | 250 (≈ 849 µM) | 500 (≈ 1700 µM) | 250 (≈ 849 µM) | 125 (≈ 425 µM) | 250 (≈ 849 µM) | 125 (≈ 425 µM) |
| CC1(C)S[C@@H]2[C@H](NC(=O)[C@H](N)c3ccccc3)C(=O)N2[C@H]1C(=O)O [AMPICILLIN] | – | – | – | 100 (≈ 286 µM) | 100 (≈ 286 µM) | 100 (≈ 286 µM) | 250 (≈ 715 µM) |
